Results from ChEMBL document CHEMBL4706741, “De Novo Design, Synthesis, and Mechanistic Evaluation of Short Peptides That Mimic Heat Shock Protein 27 Activity” (ACS Med Chem Lett, 2021).
The source made the active and inactive calls. The calls are words filed in the database; no cut-off is given here. Where a SMILES comes first, the peptide text is derived from it.

Key:
Format in all cases: functional
[1] = Chaperone like activity at heat-induced citrate synthase aggregation assessed as aggregation at 200 uM incubated for 5 mins followed by heat stimulation for 3 mins in 43 degC and measured after 60 mins by fluorimetric analysis (reference value: 100%); settings: time 68.0 min
Summary of the method: (§1)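 Thermal aggregation of citrate synthase (150 nM). Peptides were brought to 43 °C in buffer, and CS was added once the temperature had equilibrated. Light scattering at 360 nm was monitored over time. CS with 1% DMSO was set as 100% aggregation, with an Hsp27 (600 nM) chaperone reference run on the same day. Mean ± SEM of at least two or three independent experiments.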

[2] = Chaperone like activity at heat-induced citrate synthase aggregation assessed as aggregation at 0.6 uM incubated for 5 mins followed by heat stimulation for 3 mins in 43 degC and measured after 60 mins by fluorimetric analysis (reference value: 100%); settings: time 68.0 min; summary of the method: as §1
[3] = Chaperone like activity at heat-induced citrate synthase aggregation assessed as aggregation at 1.2 uM incubated for 5 mins followed by heat stimulation for 3 mins in 43 degC and measured after 60 mins by fluorimetric analysis (reference value: 100%); settings: time 68.0 min; summary of the method: as §1
[4] = Chaperone like activity at heat-induced citrate synthase aggregation assessed as aggregation at 30 uM incubated for 5 mins followed by heat stimulation for 3 mins in 43 degC and measured after 60 mins by fluorimetric analysis (reference value: 100%); settings: time 68.0 min; summary of the method: as §1
[5] = Chaperone like activity at heat-induced citrate synthase aggregation assessed as aggregation at 60 uM incubated for 5 mins followed by heat stimulation for 3 mins in 43 degC and measured after 60 mins by fluorimetric analysis (reference value: 100%); settings: time 68.0 min; summary of the method: as §1
[6] = Chaperone like activity at heat-induced citrate synthase aggregation assessed as aggregation at 100 uM incubated for 5 mins followed by heat stimulation for 3 mins in 43 degC and measured after 60 mins by fluorimetric analysis (reference value: 100%); settings: time 68.0 min; summary of the method: as §1
[7] = Chaperone like activity at heat-induced citrate synthase aggregation assessed as aggregation at 150 uM incubated for 5 mins followed by heat stimulation for 3 mins in 43 degC and measured after 60 mins by fluorimetric analysis (reference value: 100%); settings: time 68.0 min; summary of the method: as §1
[8] = Chaperone like activity at heat-induced citrate synthase aggregation assessed as aggregation incubated for 5 mins followed by heat stimulation for 3 mins in 43 degC and measured after 60 mins by fluorimetric analysis relative to control; settings: time 68.0 min; summary of the method: as §1
[9] = Chaperone like activity at kappa-casein amyloid formation at 10 to 200 uM measured upto 21 hrs by fluorescence based assay; settings: dose 10-200 µM, time hrs <=21
[10] = Chaperone like activity at Gdn-Cl/DTT-induced citrate synthase aggregation assessed as aggregation at 200 uM incubated for 5 mins followed by heat stimulation for 3 mins in 43 degC and measured after 60 mins by fluorimetric analysis (reference value: 100%); settings: time 68.0 min
Summary of the method: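 Citrate synthase (150 nM) unfolded with guanidine chloride and DTT at room temperature, then a small aliquot diluted into refolding buffer with peptide (200 μM) or Hsp27 (600 nM). Aggregation followed by light scattering for 1 h. The 1% DMSO control at 1 h was taken as 100% aggregation. Mean ± SEM of at least two independent experiments.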

[11] = Chaperone like activity at kappa-casein amyloid formation at 200 uM measured upto 21 hrs by fluorescence based assay; settings: time hrs <=21

**Q.** What does the source list for `N[C@@H](CO)C(=O)N[C@@H](Cc1c[nH]c2ccccc12)C(=O)N[C@@H](CC(=O)O)C(=O)N1CCC[C@H]1C(=O)N[C@@H](Cc1ccccc1)C(=O)O`?
**A.** Activity [1]: 46%; Activity [2]: 92%; Activity [3]: 75%; Activity [4]: 73%; Activity [5]: 63%; Activity [6]: 23%; Activity [7]: 15%; Activity [8]: Dose-dependent effect; Activity [9]: inactive; Activity [10]: 63%

**Q.** Which Activity [1] does the source give for `N[C@H](CO)C(=O)N[C@H](Cc1c[nH]c2ccccc12)C(=O)N[C@H](CC(=O)O)C(=O)N1CCC[C@@H]1C(=O)N[C@H](Cc1ccccc1)C(=O)O` here?
**A.** 90%

**Q.** For `N[C@@H](Cc1c[nH]c2ccccc12)C(=O)N[C@@H](CC(=O)O)C(=O)N1CCC[C@H]1C(=O)N[C@@H](Cc1ccccc1)C(=O)O` (H-WDPF-OH), which Activity [1] is on record?
**A.** 115%

**Q.** With H-AWDPF-OH as the compound, how does the Activity [1] read?
**A.** 96%

**Q.** Which Activity [1] does the source give for H-DWDPF-OH here?
**A.** 110%

**Q.** What does the source list for H-GPSWDPFRDW-OH?
**A.** Activity [1]: 46%; Activity [8]: Dose-dependent effect; Activity [11]: inactive

**Q.** With H-SADPF-OH as the compound, how does the Activity [1] read?
**A.** 86%

**Q.** Which Activity [1] does the source give for H-SWAPF-OH here?
**A.** 81%

**Q.** With H-SWDAF-OH as the compound, how does the Activity [1] read?
**A.** 80%

**Q.** With H-SWDPA-OH as the compound, how does the Activity [1] read?
**A.** 78%

**Q.** With H-SWDPFR-OH as the compound, how does the Activity [1] read?
**A.** 96%

**Q.** Which Activity [1] does the source give for H-SWDPFRD-OH here?
**A.** 57%

**Q.** What about the Activity [10] of the same compound?
**A.** 52%

**Q.** For H-SWDPFRDW-OH, which Activity [1] is on record?
**A.** 13%

**Q.** And the Activity [8]?
**A.** Dose-dependent effect

**Q.** And the Activity [10]?
**A.** 0%

**Q.** For H-WDPFR-OH, which Activity [1] is on record?
**A.** 98%
